Here are results for three compounds from ChEMBL document CHEMBL1687805, “Colistin resistance in Acinetobacter baumannii is mediated by complete loss of lipopolysaccharide production” (2010).

Values after ≈ are worked out from the molar mass of the structure shown.

What all share (format): functional
The subject of assay [1] is Acinetobacter baumannii. The experiment in a line: Antibacterial activity against colistin-resistant Acinetobacter baumannii ATCC 19606R harboring pAL840 plasmid encoding intact lpxA gene by broth microdilution method. A digest of the protocol:
(§1)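 Broth microdilution MIC in cation-adjusted Mueller-Hinton broth following the CLSI protocol, read in μg/ml. Strains were kept on Mueller-Hinton agar and cultured at 37°C. 19606R was selected directly on 10 μg/ml colistin and maintained with it. The pWH1266 or pAL840 transformants of 19606R were introduced by electroporation and selected on 100 μg/ml ampicillin.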
(In broth dilution the organism is exposed to a series of concentrations in liquid medium.)

Assay [2] concerns Acinetobacter baumannii. The experiment in a line: Antibacterial activity against colistin-resistant Acinetobacter baumannii ATCC 19606R harboring empty plasmid pWH1266 by broth microdilution method. A digest of the protocol: as §1
For assay [3], the system named is Acinetobacter baumannii. Description: Antibacterial activity against colistin-resistant Acinetobacter baumannii ATCC 19606R exhibiting complete loss of lipopolysaccharide production by broth microdilution method. A digest of the protocol: as §1
In assay [4] the test system is Acinetobacter baumannii. The experiment in a line: Antibacterial activity against Acinetobacter baumannii ATCC 19606 by broth microdilution method. A digest of the protocol: as §1

Broadly, the MIC is the lowest concentration that inhibits growth of the organism. Low readings indicate greater potency, high ones weaker potency.

Take `CO/N=C(\C(=O)N[C@@H]1C(=O)N2C(C(=O)[O-])=C(C[N+]3(C)CCCC3)CS[C@H]12)c1csc(N)n1`: the MIC in the assay on Acinetobacter baumannii [1] came out at 16 µg/mL (≈ 33.3 µM); against Acinetobacter baumannii [2], 0.125 µg/mL (≈ 0.26 µM); against Acinetobacter baumannii [3] it was 0.125 µg/mL (≈ 0.26 µM); against Acinetobacter baumannii [4], 16 µg/mL (≈ 33.3 µM).

Regarding `CC[C@H]1OC(=O)[C@H](C)[C@@H](O[C@H]2C[C@@](C)(OC)[C@@H](O)[C@H](C)O2)[C@H](C)[C@@H](O[C@@H]2O[C@H](C)C[C@H](N(C)C)[C@H]2O)[C@](C)(O)C[C@@H](C)CN(C)[C@H](C)[C@@H](O)[C@]1(C)O` [AZITHROMYCIN], the MIC came to 64 µg/mL (≈ 85.4 µM) against Acinetobacter baumannii [1], 2 µg/mL (≈ 2.67 µM) against Acinetobacter baumannii [2], 2 µg/mL (≈ 2.67 µM) against Acinetobacter baumannii [3] and 64 µg/mL (≈ 85.4 µM) against Acinetobacter baumannii [4].

Regarding POLYMYXIN B, the MIC is 0.5 µg/mL against Acinetobacter baumannii [1], greater than 128 µg/mL against Acinetobacter baumannii [2], greater than 128 µg/mL against Acinetobacter baumannii [3] and 0.5 µg/mL in the assay on Acinetobacter baumannii [4].
